According to ChEMBL document CHEMBL3272319, “Alkyl streptozotocin analogues with improved biological activities” (J Med Chem, 1976):

How the values were obtained:
Mus musculus [1] = experiment: Ratio of compound LD10 to streptozotocin LD10 for JCL-ICR mouse; type: ADME, organism-based; conditions: in vivo
[2] = Ratio of compound LD50 to streptozotocin LD50 for JCL-ICR mouse; type: ADME, organism-based; conditions: in vivo
Mus musculus [3] = experiment: Toxicity in BDF1 mouse allografted with mouse L1210 cells assessed as mortality at 50 mg/kg, ip qd for 5 days; type: organism-based; design: dose 50 mg/kg, route intraperitoneal; conditions: in vivo, 120 h
How it was run: (§1)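 L1210 (1 × 10^5 cells) implanted into BDF1 mice, six per group; compound in saline ip once daily days 1-5; effect read as % increase in life span, ILS = [(treated life span/control life span) − 1] × 100.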

[4] = (§2) Acute toxicity in ip dosed JCL-ICR mouse assessed as animal death; type: organism-based; conditions: JCL-ICR, in vivo
How it was run: (§3)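 Groups of ten female JCL-ICR mice given single ip dose in physiological saline; deaths followed over 7 days; LD50 (and LD10) derived by Litchfield–Wilcoxon method.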

Mus musculus [5] = experiment: as §2; type: organism-based; conditions: in vivo; how it was run: as §3
Rattus norvegicus [6] = experiment: Diabetogenic activity in iv dosed Wistar rat assessed as increase in blood sugar level administered as single dose by glucose oxidase method; type: ADME, organism-based; conditions: in vivo
How it was run: (§4)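 Male Wistar rats, about 200 g, five per group, fasted 16 h. Single iv dose into the femoral vein in physiological saline, equimolar across compounds. Caudal-vein blood sampled at set times over 24 h. Sugar measured by glucose oxidase.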

L1210 [7] = experiment: Antitumor activity against mouse L1210 cells allografted in BDF1 mouse assessed as increase in host lifespan at 50 mg/kg, ip qd for 5 days relative to control; type: functional; conditions: 120 h, route intraperitoneal; how it was run: as §1
[8] = Antitumor activity against mouse S180A allografted in ICR mouse assessed as tumor growth at 25 mg/kg, ip qd for 5 days measured on day 7 relative to control; type: functional; conditions: route intraperitoneal
How it was run: (§5)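 Ascites Sarcoma 180 (1 × 10^7 cells) implanted into ICR mice, six animals per group. Five daily ip injections in saline (days 1–5). Sacrificed day 7. T/C % computed from total packed cell volume (ascites volume × PCV) vs controls. Grades: 100-66 = -, 65-41 = +, 40-11 = ++, 10-0 = +++.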

Mus musculus [9] = experiment: Toxicity in ICR mouse allografted with mouse S180A assessed as mortality at 25 mg/kg, ip qd for 5 days; type: organism-based; design: dose 25 mg/kg, route intraperitoneal; conditions: in vivo, 120 h
How it was run: (§6)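 Ascites Sarcoma 180 (1 × 10^7 cells) implanted into ICR mice, six per group; compound in saline ip once daily days 1-5; sacrifice on day 7; total packed cell volume (ascites volume × PCV) compared with controls as T/C %; mortality recorded.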

Ehrlich [10] = experiment: Antitumor activity against mouse EAC allografted in ICR mouse assessed as tumor growth at 125 mg/kg, ip qd for 5 days measured on day 7 relative to control; type: functional; conditions: route intraperitoneal
How it was run: (§7)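 Ehrlich ascites carcinoma (1 × 10^7 cells) implanted into ICR mice, six per group. Drug in saline ip, qd days 1–5. Mice killed day 7. Total packed cell volume = ascites volume × % packed cell volume; T/C % = TPCV treated/control × 100. Activity graded from T/C.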

Mus musculus [11] = experiment: Toxicity in ICR mouse allografted with mouse EAC assessed as mortality at 125 mg/kg, ip qd for 5 days; type: organism-based; design: dose 125 mg/kg, route intraperitoneal; conditions: in vivo, 120 h
How it was run: (§8)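 Ehrlich ascites carcinoma (1 × 10^7 cells) implanted into ICR mice, six per group; compound ip daily for 5 days; mice sacrificed day 7; tumour burden as total packed cell volume (ascites volume × PCV), T/C % vs controls; mortality recorded.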

Escherichia coli = experiment: Antibacterial activity against Escherichia coli NIHJ JC-2 assessed as growth inhibition after 18 hrs by broth dilution method; type: functional; conditions: NIHJ JC-2, 18 h
How it was run: (§9)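 Twofold serial dilutions in heart infusion broth. Inoculum was a 24-h heart infusion broth culture diluted 100-fold in physiological saline. Tubes incubated 30 °C for 18 h; the table footnote gives 32 °C for 24 h. MIC in µg/ml is the lowest level giving complete growth inhibition.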

Enterococcus faecalis = experiment: Antibacterial activity against Streptococcus faecalis ATCC 10541 assessed as growth inhibition after 18 hrs by broth dilution method; type: functional; conditions: ATCC 10541, 18 h; how it was run: as §9
Shigella sonnei = experiment: Antibacterial activity against Shigella sonnei assessed as growth inhibition after 18 hrs by broth dilution method; type: functional; how it was run: as §9
Salmonella typhi = experiment: Antibacterial activity against Salmonella typhi IFM 3020 assessed as growth inhibition after 18 hrs by broth dilution method; type: functional, Salmonella enterica subsp. enterica serovar Typhi; conditions: Salmonella enterica, IFM 3020, 18 h
How it was run: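 Twofold serial dilutions in heart infusion broth; inoculum from 24 h heart infusion broth culture diluted 100-fold in physiological saline; tubes incubated 30 °C for 18 h; MIC (µg/ml) = lowest level giving complete growth inhibition.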

Klebsiella pneumoniae = experiment: Antibacterial activity against Klebsiella pneumoniae ATCC 10031 assessed as growth inhibition after 18 hrs by broth dilution method; type: functional; conditions: ATCC 10031, 18 h; how it was run: as §9
Bacillus subtilis = experiment: Antibacterial activity against Bacillus subtilis ATCC 6633 assessed as growth inhibition after 18 hrs by broth dilution method; type: functional; conditions: ATCC 6633, 18 h; how it was run: as §9
[12] = Antitumor activity against mouse S180A allografted in ICR mouse assessed as tumor growth at 50 mg/kg, ip qd for 5 days measured on day 7 relative to control; type: functional; conditions: route intraperitoneal; how it was run: as §5
Mus musculus [13] = experiment: Toxicity in ICR mouse allografted with mouse S180A assessed as mortality at 50 mg/kg, ip qd for 5 days; type: organism-based; design: dose 50 mg/kg, route intraperitoneal; conditions: in vivo, 120 h; how it was run: as §6
Proteus vulgaris = experiment: Antibacterial activity against Proteus vulgaris AHU 1469 assessed as growth inhibition after 18 hrs by broth dilution method; type: functional; conditions: AHU 1469, 18 h; how it was run: as §9
Rattus norvegicus [14] = experiment: Diabetogenic activity in Wistar rat assessed as increase in blood sugar level at 74.7 mg/kg, iv administered as single dose by glucose oxidase method; type: ADME, organism-based; design: dose 74.7 mg/kg, route intravenous; conditions: in vivo; how it was run: as §4
Micrococcus luteus = experiment: Antibacterial activity against Sarcina lutea ATCC 9341 assessed as growth inhibition after 18 hrs by broth dilution method; type: functional; conditions: ATCC 9341, 18 h; how it was run: as §9
Pseudomonas fluorescens = experiment: Antibacterial activity against Pseudomonas fluorescens NIHJ B-254 assessed as growth inhibition after 18 hrs by broth dilution method; type: functional; conditions: NIHJ B-254, 18 h; how it was run: as §9
Staphylococcus aureus = experiment: Antibacterial activity against Staphylococcus aureus FDA 209P JC-1 assessed as growth inhibition after 18 hrs by broth dilution method; type: functional; conditions: FDA 209P JC-1, 18 h; how it was run: as §9
Mus musculus [15] = experiment: Toxicity in BDF1 mouse allografted with mouse L1210 cells assessed as mortality at 100 mg/kg, ip qd for 5 days; type: organism-based; design: dose 100 mg/kg, route intraperitoneal; conditions: in vivo, 120 h; how it was run: as §1
L1210 [16] = experiment: Antitumor activity against mouse L1210 cells allografted in BDF1 mouse assessed as increase in host lifespan at 100 mg/kg, ip qd for 5 days relative to control; type: functional; conditions: 120 h, route intraperitoneal; how it was run: as §1
Ehrlich [17] = experiment: Antitumor activity against mouse EAC allografted in ICR mouse assessed as tumor growth at 150 mg/kg, ip qd for 5 days measured on day 7 relative to control; type: functional; conditions: route intraperitoneal; how it was run: as §7
Rattus norvegicus [18] = experiment: Diabetogenic activity in Wistar rat assessed as increase in blood sugar level at 68 mg/kg, iv administered as single dose by glucose oxidase method; type: ADME, organism-based; design: dose 68 mg/kg, route intravenous; conditions: in vivo; how it was run: as §4
Mus musculus [19] = experiment: Toxicity in ICR mouse allografted with mouse EAC assessed as mortality at 150 mg/kg, ip qd for 5 days; type: organism-based; design: dose 150 mg/kg, route intraperitoneal; conditions: in vivo, 120 h; how it was run: as §8

| SMILES | Ratio (Mus musculus [1]) | selectivity ratio [2] | Activity (Mus musculus [3]) | LD50 [4] [mg/kg] | LD10 (Mus musculus [5]) [mg/kg] | Activity (Rattus norvegicus [6]) | ILS at 50 mg/kg (L1210 [7]) [%] | T/C [8] [%] | Activity (Mus musculus [9]) | T/C (Ehrlich [10]) [%] | Activity (Mus musculus [11]) | MIC (Escherichia coli) [µg/mL] | MIC (Enterococcus faecalis) [µg/mL] | MIC (Shigella sonnei) [µg/mL] | MIC (Salmonella typhi) [µg/mL] | MIC (Klebsiella pneumoniae) [µg/mL] | MIC (Bacillus subtilis) [µg/mL] | T/C [12] [%] | Activity (Mus musculus [13]) | MIC (Proteus vulgaris) [µg/mL] | also measured |
| --- | --- | --- | --- | --- | --- | --- | --- | --- | --- | --- | --- | --- | --- | --- | --- | --- | --- | --- | --- | --- | --- |
| CCCO[C@H]1O[C@H](CO)[C@@H](O)[C@H](O)[C@H]1NC(=O)N(C)N=O | 2 | 2 | Non-toxic | 1470 | 1020 | Non-toxic | 29 | 32 | Non-toxic | 37 | Non-toxic | – | – | – | – | – | – | – | – | – | – |
| CCCO[C@@H]1O[C@H](CO)[C@@H](O)[C@H](O)[C@H]1NC(=O)N(C)N=O | 2 | 2 | Non-toxic | 2150 | 1240 | – | 30 | – | – | – | – | > 1000 | > 1000 | > 1000 | > 1000 | > 1000 | > 1000 | 32 | Non-toxic | > 1000 | Activity (Rattus norvegicus [14]): Non-toxic; MIC (Micrococcus luteus): > 1000 µg/mL; MIC (Pseudomonas fluorescens): > 1000 µg/mL; MIC (Staphylococcus aureus): > 1000 µg/mL |
| CCCN(N=O)C(=O)N[C@H]1[C@H](OC)O[C@H](CO)[C@@H](O)[C@@H]1O | – | – | – | – | – | Non-toxic | – | – | – | 72 | Non-toxic | – | – | – | – | – | – | 69 | Non-toxic | – | Activity (Mus musculus [15]): Non-toxic; ILS at 100 mg/kg (L1210 [16]): 7% |
| CO[C@H]1O[C@H](CO)[C@@H](O)[C@H](O)[C@H]1NC(=O)N(C)N=O | 2 | 2 | Non-toxic | 1930 | 1380 | – | 35 | 37 | Non-toxic | – | – | > 1000 | > 1000 | > 1000 | > 1000 | > 1000 | > 1000 | – | – | > 1000 | T/C (Ehrlich [17]): 16%; Activity (Rattus norvegicus [18]): Non-toxic; MIC (Micrococcus luteus): > 1000 µg/mL; MIC (Pseudomonas fluorescens): > 1000 µg/mL; Activity (Mus musculus [19]): Non-toxic; MIC (Staphylococcus aureus): > 1000 µg/mL |
| CCCCN(N=O)C(=O)N[C@H]1[C@H](OC)O[C@H](CO)[C@@H](O)[C@@H]1O | – | – | Non-toxic | – | – | Non-toxic | 12 | – | – | 52 | Non-toxic | – | – | – | – | – | – | 54 | Non-toxic | – | – |
| CCCCO[C@@H]1O[C@H](CO)[C@@H](O)[C@H](O)[C@H]1NC(=O)N(C)N=O | 2 | 2 | Non-toxic | 1580 | 1100 | Non-toxic | 33 | 40 | Non-toxic | – | – | – | – | – | – | – | – | – | – | – | T/C (Ehrlich [17]): 4%; Activity (Mus musculus [19]): Non-toxic |
